Measured values reported in ChEMBL document CHEMBL1132234, “Simplified pepstatins: synthesis and evaluation of N-terminally modified analogues” (J Med Chem, 1999).
pIC50: −log10 of the molar value.

target: not listed separately; assay: (§1) The compound was tested for inhibitory effect towards the pepsin hydrolysis of Horseradish peroxidase; set-up: species or system plant
How it was run: (§2)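 Pepsin (10 µg ≙ 35 units, freshly prepared) was mixed with DMSO serial dilutions of inhibitor (1.00 mg/mL solution, 1:10 then 1:2 steps), with horseradish peroxidase as protein substrate. Mixtures were serially diluted 1:2 in 0.05 N HCl, and residual peroxidase was read with o-phenylenediamine/H₂O₂ in 0.2 M phosphate pH 6.5 (15 min, room temperature, OD 492 nm). Pepstatin A served as reference. IC50 was determined.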

| pIC50 | Structure (SMILES) |
| --- | --- |
| 7.51 | CC(C)CC(=O)N[C@H](C(=O)N[C@H](C(=O)N[C@@H](CC(C)C)[C@@H](O)CC(=O)N[C@@H](C)C(=O)N[C@@H](CC(C)C)[C@@H](O)CC(=O)O)C(C)C)C(C)C [PEPSTATIN] |
| 5.35 | CCCCCCC(O)[C@H](CC(C)C)NC(=O)[C@@H](NC(=O)[C@@H](NC(=O)C1CC1)C(C)C)C(C)C (stereo not given in full) |

target: Pepsin A (Sus scrofa, UniProt P00791); assay: as §1; set-up: species or system plant; how it was run: as §2
Sequence (P00791 whole entry): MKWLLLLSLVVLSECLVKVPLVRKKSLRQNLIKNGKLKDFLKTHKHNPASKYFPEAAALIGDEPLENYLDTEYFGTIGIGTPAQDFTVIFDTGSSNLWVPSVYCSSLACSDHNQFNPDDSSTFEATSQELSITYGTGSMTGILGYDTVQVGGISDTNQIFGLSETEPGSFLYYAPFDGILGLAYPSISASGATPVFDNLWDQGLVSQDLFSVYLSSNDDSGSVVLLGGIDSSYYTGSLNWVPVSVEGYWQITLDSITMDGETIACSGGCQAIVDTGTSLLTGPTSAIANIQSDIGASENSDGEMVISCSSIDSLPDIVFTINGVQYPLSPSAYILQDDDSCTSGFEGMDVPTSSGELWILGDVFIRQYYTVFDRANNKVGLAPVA

| pIC50 | Structure (SMILES) |
| --- | --- |
| 5.96 | CCCCCCC(O)[C@H](CC(C)C)NC(=O)[C@@H](NC(=O)[C@@H](NC(=O)CC(C)(C)C)C(C)C)C(C)C (stereo not given in full) |
| 6.04 | CCCCCCC(O)[C@H](CC(C)C)NC(=O)[C@@H](NC(=O)[C@@H](NC(=O)CC(C)C)C(C)C)C(C)C (stereo not given in full) |
| 5.92 | CCCCCCC(O)[C@H](CC(C)C)NC(=O)[C@@H](NC(=O)[C@@H](NC(=O)OC(C)C)C(C)C)C(C)C (stereo not given in full) |
| 6.16 | CCCCCCC(O)[C@H](CC(C)C)NC(=O)[C@@H](NC(=O)[C@@H](NC(=O)OCc1ccccc1)C(C)C)C(C)C (stereo not given in full) |
| 6.14 | CCCCCCC(O)[C@H](CC(C)C)NC(=O)[C@@H](NC(=O)[C@@H](NC(=O)CCc1ccccc1)C(C)C)C(C)C (stereo not given in full) |
| 6.68 | CCCCCCC(O)[C@H](CC(C)C)NC(=O)[C@@H](NC(=O)[C@@H](NC(=O)OC(C)(C)C)C(C)C)C(C)C (stereo not given in full) |
| 5.49 | CCCCCCC(O)[C@H](CC(C)C)NC(=O)[C@@H](NC(=O)[C@@H](NC(=O)CC)C(C)C)C(C)C (stereo not given in full) |
| 5.44 | CCCCCCC(O)[C@H](CC(C)C)NC(=O)[C@@H](NC(=O)[C@@H](NC(=O)C(C)C)C(C)C)C(C)C (stereo not given in full) |
